Experimental data taken from ChEMBL document CHEMBL1157664, “Aminopyridinecarboxamide-based inhibitors: Structure-activity relationship” (Bioorg Med Chem, 2010).

What was measured:
[1] = Antiinflammatory activity in human synovial fibroblasts assessed as inhibition of IL-1-beta-stimulated IL8 production treated 1 hr before IL1-beta challenge measured after 18 hrs by ELISA; assay type: functional
Summary of the method: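 Rheumatoid arthritis patient synovial fibroblasts seeded at 1.5 × 10^4 cells/well in DMEM + 15% FBS and left to attach overnight. Medium then changed to DMEM + 1% FBS. Cells pretreated 1 h with increasing compound concentrations (0.2% Me2SO final), then stimulated 18 h with 1 ng/mL IL-1β. Secreted IL-8 measured by ELISA against standard curves (4-parameter logistic). Cytotoxicity checked by Alamar Blue.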

[2] = target: T1, Inhibitor of nuclear factor kappa-B kinase subunit beta (Homo sapiens, UniProt O14920); experiment: Inhibition of human recombinant IKK2-mediated transfer of [gamma33P]ATP to biotinylated IkappaBalpha after 30 mins by scintillation counting
T1 sequence (O14920 whole entry): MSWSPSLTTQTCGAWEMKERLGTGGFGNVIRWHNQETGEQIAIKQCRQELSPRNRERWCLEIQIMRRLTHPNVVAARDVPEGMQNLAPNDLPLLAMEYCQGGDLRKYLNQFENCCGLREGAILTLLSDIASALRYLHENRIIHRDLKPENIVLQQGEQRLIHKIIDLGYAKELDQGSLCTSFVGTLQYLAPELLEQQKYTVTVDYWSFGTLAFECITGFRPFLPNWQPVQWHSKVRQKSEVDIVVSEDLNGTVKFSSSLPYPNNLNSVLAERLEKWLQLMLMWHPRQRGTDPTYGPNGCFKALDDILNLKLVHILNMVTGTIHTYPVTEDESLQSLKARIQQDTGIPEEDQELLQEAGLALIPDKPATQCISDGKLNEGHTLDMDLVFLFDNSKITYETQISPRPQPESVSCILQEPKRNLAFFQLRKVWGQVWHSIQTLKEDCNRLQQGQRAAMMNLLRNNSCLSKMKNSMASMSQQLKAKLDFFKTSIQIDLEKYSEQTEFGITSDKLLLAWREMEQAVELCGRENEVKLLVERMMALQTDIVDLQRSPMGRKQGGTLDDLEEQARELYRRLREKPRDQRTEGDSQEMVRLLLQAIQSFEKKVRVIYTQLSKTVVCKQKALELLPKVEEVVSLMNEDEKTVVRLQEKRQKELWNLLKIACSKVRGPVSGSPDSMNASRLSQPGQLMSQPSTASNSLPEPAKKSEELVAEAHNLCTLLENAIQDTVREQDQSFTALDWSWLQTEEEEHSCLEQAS
Summary of the method: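 Recombinant human IKK-2 enzyme (46 nM/rxn, 200 ng/rxn). Substrate 5 µM biotinylated IκBα peptide (residues spanning Ser32/Ser36) with 1 µM ATP plus 0.1 µCi [γ-33P]ATP. Buffer 25 mM Hepes pH 7.6 with 1 mM DTT, 2 mM MgCl2, 2 mM MnCl2, 10 mM NaF. Incubated 30 min at 25 °C, stopped with AG1X8 resin in formate buffer pH 3. Supernatant ³³P read by scintillation counting.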

Compound | IC50 [1] | IC50 [2]
NC(=O)c1nn(-c2ccc(F)cc2)c2c1CCc1ccc(NC(=O)c3cc(N4CCCNCC4)ncc3Cl)cc1-2 | 1940 nM | 27 nM
CN1CCCN(c2cc(C(=O)Nc3ccc4c(c3)-c3c(c(C(N)=O)nn3-c3ccc(F)cc3)CC4)c(Cl)cn2)CC1 | 2360 nM | 29 nM
C[C@H]1CN(c2cc(C(=O)Nc3ccc4c(c3)-c3c(c(C(N)=O)nn3-c3ccc(F)cc3)CC4)c(Cl)cn2)CCN1 | 1320 nM | 51 nM
NC(=O)c1nn(-c2ccc(F)cc2)c2c1CCc1ccc(NC(=O)c3cccnc3Cl)cc1-2 | 12000 nM | 47 nM
C[C@@H]1CN(c2cc(C(=O)Nc3ccc4c(c3)-c3c(c(C(N)=O)nn3-c3ccc(F)cc3)CC4)c(Cl)cn2)CCN1 | 3980 nM | 54 nM
CNc1ncccc1C(=O)Nc1ccc2c(c1)-c1c(c(C(N)=O)nn1-c1ccc(F)cc1)CC2 | – | 3210 nM
CN1CCN(c2ncccc2C(=O)Nc2ccc3c(c2)-c2c(c(C(N)=O)nn2-c2ccc4c(c2)OCO4)CC3)CC1 | – | 17300 nM
CN1CCN(c2ccc(Cl)c(C(=O)Nc3ccc4c(c3)-c3c(c(C(N)=O)nn3-c3ccc5c(c3)OCO5)CC4)n2)CC1 | 4420 nM | 297 nM
NC(=O)c1nn(-c2ccc(F)cc2)c2c1CCc1ccc(NC(=O)c3nc(N4CCOCC4)ccc3Cl)cc1-2 | 3040 nM | 1250 nM
C[C@@H]1CN(c2cc(C(=O)Nc3ccc4c(c3)-c3c(c(C(N)=O)nn3-c3ccc(F)cc3)CC4)c(Cl)cn2)CCN1C | 2180 nM | 48 nM
C[C@@H]1CN(c2cc(C(=O)Nc3ccc4c(c3)-c3c(c(C(N)=O)nn3-c3ccc(F)cc3)CC4)c(Cl)cn2)C[C@H](C)N1 | 8600 nM | 46 nM
NC(=O)c1nn(-c2ccc3c(c2)OCO3)c2c1CCc1ccc(NC(=O)c3cc(N4CCOCC4)ncc3Cl)cc1-2 | 849 nM | 90 nM
CNc1ncccc1C(=O)Nc1ccc2c(c1)-c1c(c(C(N)=O)nn1-c1ccc3c(c1)OCO3)CC2 | 3370 nM | 210 nM
CN1CCN(c2ncccc2C(=O)Nc2ccc3c(c2)-c2c(c(C(N)=O)nn2-c2ccc(F)cc2)CC3)CC1 | – | 16200 nM
NC(=O)c1nn(-c2ccc3c(c2)OCO3)c2c1CCc1ccc(NC(=O)c3cccnc3N)cc1-2 | – | 1340 nM
C[C@H]1CN(c2cc(C(=O)Nc3ccc4c(c3)-c3c(c(C(N)=O)nn3-c3ccc(F)cc3)CC4)c(Cl)cn2)CCN1C | 1310 nM | 45 nM
NC(=O)c1nn(-c2ccc3c(c2)OCO3)c2c1CCc1ccc(NC(=O)c3cccnc3Cl)cc1-2 | 5000 nM | 34 nM

Compound | IC50 [1] | IC50 [2]
CNc1ccc(Cl)c(C(=O)Nc2ccc3c(c2)-c2c(c(C(N)=O)nn2-c2ccc4c(c2)OCO4)CC3)n1 | 5740 nM | 477 nM
CN(C)CCNc1cc(C(=O)Nc2ccc3c(c2)-c2c(c(C(N)=O)nn2-c2ccc(F)cc2)CC3)c(Cl)cn1 | 4720 nM | 70 nM
NC(=O)c1nn(-c2ccc3c(c2)OCO3)c2c1CCc1ccc(NC(=O)c3nc(N4CCOCC4)ccc3Cl)cc1-2 | > 100000 nM | 612 nM
NC(=O)c1nn(-c2ccc(F)cc2)c2c1CCc1ccc(NC(=O)c3ccnc(N4CCOCC4)c3)cc1-2 | > 5000 nM | 589 nM
C[C@@H]1CN(c2cc(C(=O)Nc3ccc4c(c3)-c3c(c(C(N)=O)nn3-c3ccc(F)cc3)CC4)c(Cl)cn2)C[C@H](C)N1C | 5500 nM | 98 nM
CN1CCN(c2cc(C(=O)Nc3ccc4c(c3)-c3c(c(C(N)=O)nn3-c3ccc(F)cc3)CC4)ccn2)CC1 | > 5000 nM | 125 nM
CC(C)N1CCN(c2cc(C(=O)Nc3ccc4c(c3)-c3c(c(C(N)=O)nn3-c3ccc(F)cc3)CC4)c(Cl)cn2)CC1 | 1490 nM | 107 nM
CN1CCN(c2ccc(Cl)c(C(=O)Nc3ccc4c(c3)-c3c(c(C(N)=O)nn3-c3ccc(F)cc3)CC4)n2)CC1 | 4830 nM | 348 nM
CN1CCN(c2cc(C(=O)Nc3ccc4c(c3)-c3c(c(C(N)=O)nn3-c3ccc5c(c3)OCO5)CC4)c(Cl)cn2)CC1 | 630 nM | 33 nM
CN(C)CCN(C)c1cc(C(=O)Nc2ccc3c(c2)-c2c(c(C(N)=O)nn2-c2ccc(F)cc2)CC3)c(Cl)cn1 | 4180 nM | 19 nM
NC(=O)c1nn(-c2ccc(F)cc2)c2c1CCc1ccc(NC(=O)c3cccnc3N)cc1-2 | – | 2320 nM
NC(=O)c1nn(-c2ccc(F)cc2)c2c1CCc1ccc(NC(=O)c3cc(N4CCNCC4)ncc3Cl)cc1-2 | 2470 nM | 10 nM
NC(=O)c1nn(-c2ccc(F)cc2)c2c1CCc1ccc(NC(=O)c3cccnc3N3CCOCC3)cc1-2 | – | 14200 nM
NC(=O)c1nn(-c2ccc3c(c2)OCO3)c2c1CCc1ccc(NC(=O)c3cc(N4CCNCC4)ncc3Cl)cc1-2 | 1860 nM | 40 nM
NC(=O)c1nn(-c2ccc3c(c2)OCO3)c2c1CCc1ccc(NC(=O)c3cccnc3N3CCOCC3)cc1-2 | – | 5910 nM
COCCN1CCN(c2cc(C(=O)Nc3ccc4c(c3)-c3c(c(C(N)=O)nn3-c3ccc(F)cc3)CC4)c(Cl)cn2)CC1 | 1020 nM | 59 nM
NC(=O)c1nn(-c2ccc(F)cc2)c2c1CCc1ccc(NC(=O)c3cc(N4CCOCC4)ncc3Cl)cc1-2 | 2140 nM | 146 nM
